Compound activity as filed in PubChem BioAssay.
HSP90 refold inh – blocks HSP90-mediated luciferase refolding in reticulocyte lysate; Rabbit reticulocyte lysate, luciferase refolding luminescence, 3 h; inhibition, % at 5.6 µM; hit rate 0.91% among 290,000; AID 1789;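 active means inhibition above the screen-wide mean plus 3 SD, computed separately per campaign, cut at about 16% in these data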;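 further: 0% = DMSO wells and 100% = 60 µM geldanamycin wells; inhibitors lower the luminescence because luciferase stays unfolded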
FLuc inh counter – inhibits firefly luciferase, flagging false hits in luciferase inhibition screens | inhibition, % at 10 µM | P08659 | AID 1006 | hit rate 1.5% among 200,000 | ATPLite firefly luciferase biochemical luminescence, 10 min;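 active means inhibition above about 50% when tested at 10 µM, limit read from the data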
Target sequence (P08659 whole entry, looked up): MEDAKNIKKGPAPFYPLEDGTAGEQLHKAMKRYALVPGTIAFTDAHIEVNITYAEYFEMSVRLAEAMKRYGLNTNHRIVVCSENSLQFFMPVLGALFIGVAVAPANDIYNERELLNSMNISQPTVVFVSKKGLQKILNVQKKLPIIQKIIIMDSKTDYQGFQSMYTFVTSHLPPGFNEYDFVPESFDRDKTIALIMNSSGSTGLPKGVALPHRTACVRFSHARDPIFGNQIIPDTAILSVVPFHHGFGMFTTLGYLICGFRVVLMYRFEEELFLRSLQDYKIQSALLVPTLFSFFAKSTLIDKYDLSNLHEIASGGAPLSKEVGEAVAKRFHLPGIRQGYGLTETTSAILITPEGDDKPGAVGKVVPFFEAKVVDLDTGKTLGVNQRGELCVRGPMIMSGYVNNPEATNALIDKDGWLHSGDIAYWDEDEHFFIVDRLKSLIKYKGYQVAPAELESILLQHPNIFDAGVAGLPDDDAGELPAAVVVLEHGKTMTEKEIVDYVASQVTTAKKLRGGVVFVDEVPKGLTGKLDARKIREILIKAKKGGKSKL
TRAIL sens C8 – caspase-8 TRAIL sensitization. NB7+C8 cells + TRAIL, ATPlite viability luminescence. inhibition (viability loss, TRAIL sensitization), % at 10 µM. AID 624354. hit rate 1% among 360,000;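 active means compounds causing at least 50% loss of cell viability in the single-dose screen, relative to plate controls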
PPC-1+TRAIL kill – kills PPC-1 cancer cells in the presence of TRAIL; hit rate 0.41% among 220,000; PPC-1 cells + TRAIL, ATPLite viability luminescence; cell killing (% activity), % at 4 µM or 5 µM; AID 1443;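 active means cell killing above 50% in the first pass at 4 µM, then a duplicate retest at 5 µM averaging 50% or more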;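 further: plate controls were cells with TRAIL plus DMSO for no effect and medium-only wells lacking cells for full effect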
FLuc stim CS – firefly luciferase counter-screen for stimulation assays | P08659 | ATPlite luciferase biochemical, luminescence, 10 min; 0 = ATP-free wells, 1 = DMSO control | activation factor at 10 µM | 200,000 tested, under 10 active;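 active means luciferase activation factor, scaled between plate controls, of at least 2 with compound at 10 µM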
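System: luciferase plus luciferin reagent, cell-free; medium: PBS as buffer for the ATP substrate; dosing: test compounds dosed from 2 mM stocks in 100% DMSO; timing: 10 min post-reagent at room temperature; measured by: luminescence measurement of luciferase light output; evaluation: luciferase activation, seen as luminescence increase over controls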
* = called active by the depositor; nt = not tested or not shown. A selection: hits, their analogues and other compounds. The true share with any hit is near 2%.

SMILES | HSP90 refold inh | FLuc inh counter | TRAIL sens C8 | PPC-1+TRAIL kill | FLuc stim CS
CCCCC[C@@H]1[C@H]2[C@H]3C(=O)N(c4ccccc4)C(=O)[C@H]3CC(=O)[C@H]2[C@H](c2ccccc2)N1S(=O)(=O)c1ccc(C)cc1 | nt | nt | -11 | nt | nt
O=C(N/N=C/c1ccc(Cl)cc1)c1ccc2c(c1)OCO2 | -2 | nt | 37 | nt | nt
COc1ccc(C=NNc2nc3ccccc3s2)cc1 | nt | nt | 47 | nt | nt
O=C(Nc1nnc(SCC(=O)N2CCCc3ccccc32)s1)c1cccc2ccccc12 | -4 | 4 | 1 | 36 | 1
C/C(Cn1nnc([N+](=O)[O-])n1)=N\NC(=O)c1ccccc1O | 2 | nt | 59* | 7 | nt
Cc1nc2cc(NC(=O)NC(C)(C)C)ccc2n1C | 0 | 10 | 3 | 5 | 0.9
CCCCN=C1NN=C(c2ccc(C)c(C)c2)CS1 | -1 | 6 | 25 | 16 | 0.9
Cc1cc2ccccc2c(=O)n1CC(=O)NCCC1=CCCCC1 | 0 | 60* | -1 | 21 | 0.4
Cc1ccc(NC(=O)c2sc3ccccc3c2Cl)nc1 | -6 | 80* | 70* | 40 | 0.2
O=C(O)c1cc(/C=C/c2ccc(N3CCOCC3)c([N+](=O)[O-])c2)nc2ccccc12 | 11 | nt | 64* | 43 | nt
COC1=C(N)C(=O)c2nc(C)ccc2C1=O | nt | nt | 91* | nt | nt
COc1ccc(CCNc2cc(N3CCN(C(=O)c4ccc(C)cc4)CC3)ccc2[N+](=O)[O-])cc1OC | 2 | -2 | nt | 40 | 1
C/C(=N\NC(=O)c1cc(O)ccc1O)c1cccc(NC(=O)c2cccc(Cl)c2)c1 | -1 | nt | 9 | nt | nt
Cc1occc1C(=O)N/N=C/c1ccc(-c2ccccc2)cc1 | 45* | nt | 35 | nt | nt
CN(C(=O)c1ccccc1)c1nc2ccccc2s1 | 3 | 84* | 72* | 49 | 0.2
CCC(C)Sc1nnc(NC(=O)c2ccco2)s1 (stereo not drawn) | -1 | nt | -2 | nt | nt
O=C1C(=O)c2cccnc2-c2ncccc21 | nt | nt | 96* | nt | nt
CC(C)c1ccc(NC(=O)Nc2nc(C(N)C3CCCCC3)cs2)cc1 (stereo not drawn) | nt | nt | 88* | nt | nt
CN(C)c1ccc(N/C=C/C(=O)c2ccccc2)cc1 | 3 | 92* | 67* | 18 | 0.1
CCCCc1ccc(S(=O)(=O)NC(=O)C2(C)CCN2C(=O)CCc2cccs2)cc1 (stereo not drawn) | nt | nt | 1 | nt | nt
CCCc1cnc(NCCNCC(O)COc2ccc(Cl)c(Cl)c2)nc1 (stereo not drawn) | 6 | nt | 36 | 0 | nt
CSc1nc2ccc(NC(=O)c3cccs3)cc2s1 | nt | nt | 2 | nt | nt
CCOC(=O)c1ccc(NC(=S)NC(=O)c2cncc(Br)c2)cc1 | 1 | nt | 27 | nt | nt
COc1cc(SC)ccc1C(=O)Nc1cccc(C)n1 | 0 | 70* | 43 | nt | 0.3
C#CCOCCOCCOCCNc1nc(N2CCN(C(=O)C(Cc3cc4ccccc4[nH]3)n3cc(C(N)Cc4ccc(O)cc4)nn3)CC2)nc(N2CCN(C(=O)C(Cc3cc4ccccc4[nH]3)n3cc(C(N)Cc4ccc(O)cc4)nn3)CC2)n1 (stereo not drawn) | 23* | -12 | nt | 23 | 1.1
SMILES | HSP90 refold inh | FLuc inh counter | TRAIL sens C8 | PPC-1+TRAIL kill | FLuc stim CS
COc1ccccc1NC(=O)CCCCCN1C(=O)c2cccc([N+](=O)[O-])c2C1=O | -2 | nt | -18 | nt | nt
COc1cc(OC)c2c(=O)cc(-c3ccccc3)oc2c1 | 0 | 58* | 32 | 36 | 0.4
COc1ccc(N=Nc2cc(OC)c(N)cc2OC)cc1 | nt | nt | 10 | nt | nt
COc1ccc(/C=C(\C#N)C(=O)OCC(=O)Nc2ccc(-c3nc4ccc(C)cc4s3)cc2)cc1 | 1 | 44 | 54* | 40 | 0.6
CCO[C@@H]1OC(C(=O)N2CCOCC2)=C[C@H](C(C)(C)C)[C@H]1CCCO | nt | nt | -10 | nt | nt
O=C(N/N=C/c1ccc(O)c(O)c1)NC12CC3CC(CC(C3)C1)C2 | -5 | nt | 1 | nt | nt
CCOC(=O)c1sc(/N=C/c2ccc(O)cc2O)cc1C | 3 | 86* | 11 | 22 | 0.1
COc1cccc(NC(=O)c2cc3cccc(OC)c3o/c2=N\O)c1 | 11 | nt | nt | nt | nt
CCOC(=O)C1(C)CCCN(C(=O)c2ccc(OC(F)F)cc2)C1 (stereo not drawn) | nt | nt | -4 | nt | nt
O=c1[nH]c(Nc2ccccc2Cl)cc2ccccc12 | nt | nt | -14 | nt | nt
COc1ccccc1-c1cc2c(c3c1ccn3C)C1CCC2C1 (stereo not drawn) | nt | nt | -2 | nt | nt
Cc1nc2c(ccc3nc(NC(=O)c4ccc5c(c4)OCCO5)sc32)s1 | -3 | 86* | 80* | 46 | 0.1
COc1ccc(-c2cn3cccnc3n2)cc1F | 1 | 57* | 28 | 37 | 0.4
CCOC(=O)N1CCN(C(=O)CN(c2ccc(Oc3ccccc3)cc2)S(C)(=O)=O)CC1 | -2 | -12 | 7 | -11 | 1.1
CC(C)=CC(=O)Nc1ccc2c(c1)OCO2 | 6 | 51* | 32 | 24 | 0.5
O=C(N/N=C\c1ccc(F)cc1)c1ccc(F)cc1 | -1 | 58* | 14 | 45 | 0.4
COc1ccccc1Cc1c(-c2ccco2)nc2c3ccccc3ccn12 | nt | nt | 28 | nt | nt
O=C(NCCc1ccc(Cl)cc1)C1CCCN1C(=O)Nc1ccccc1 (stereo not drawn) | 5 | nt | 5 | nt | nt
C#CCOCCOCCOCCNc1nc(N2CCN(C(=O)CCCCCCCCCCNC(=O)[C@H]([C@@H](C)CC)n3cc(CCCCN=C(N)N)nn3)CC2)nc(N2CCN(C(=O)CCCCCCCCCCNC(=O)[C@H](CO)n3cc(CCCCCN)nn3)CC2)n1 | nt | nt | 40 | nt | nt
N#Cc1c(N2C(=O)Nc3ccccc3N2O)sc2c1CCCCCC2 | -3 | 56* | 20 | 29 | 0.4
CC(=O)Nc1cc(OC(C)=O)c2nonc2c1OC(C)=O | 85* | -5 | -14 | 11 | 1.1
CC(C)C[C@H](NC(=O)c1nc[nH]c1C(=O)N[C@@H](CC(C)C)C(=O)OC(C)(C)C)C(=O)OC(C)(C)C | nt | nt | 55* | 6 | nt
Cc1ccc(/C(C#N)=C\c2ccc(N3CCOCC3)o2)cc1 | -2 | 15 | 0 | -5 | 0.8
COc1cccc(NC(=O)c2ccc(CN3CCOCC3)cc2)c1 | 3 | 51* | 24 | 1 | 0.5
COc1ccc(OC)c(/C=N\Nc2nccs2)c1 | nt | nt | -15 | nt | nt
SMILES | HSP90 refold inh | FLuc inh counter | TRAIL sens C8 | PPC-1+TRAIL kill | FLuc stim CS
Cc1cccc(C2=N/C(=C\c3cccs3)C(=O)O2)c1 | 1 | 65* | -3 | 18 | 0.3
Cn1c(N)c(C(=O)CCl)c(=O)n(Cc2ccccc2)c1=O | -1 | -6 | 90* | 9 | 1.1
CC[C@]12c3[nH]c4ccc(OC)cc4c3CCN1C(=O)C(CC(=O)NCc1cccc(C(F)(F)F)c1)C[C@@H]2C(=O)N1CCN(C(=O)c2ccco2)CC1 (stereo partly drawn) | nt | nt | -15 | nt | nt
CS(=O)(=O)c1ccc(C(=O)N2CCN(S(=O)(=O)c3ccc(C4CCCCC4)cc3)CC2)cc1 | nt | nt | 13 | nt | nt
CCCCN(C(C)=O)c1c(CC)nc2ccc(C(=O)NCCCN(C)C)cn12 | nt | nt | 12 | nt | nt
C/C(=N\Nc1nc2c(s1)CCCC2)c1ccccc1 | 16* | 14 | 11 | 12 | 0.9
COc1ccccc1Cn1c(=S)[nH]c2cc(C(=O)N3CCCC(C)C3)ccc2c1=O (stereo not drawn) | nt | nt | -2 | nt | nt
Cc1cccnc1NC(=O)c1sc2ccccc2c1Cl | 0 | nt | 54* | nt | nt
Cn1c(/C=C/c2ccc([N+](=O)[O-])o2)nc2ccccc2c1=O | 1 | -5 | 51* | 7 | 1
